Measurements reported in ChEMBL document CHEMBL1126715, “Synthesis and tissue distribution of (m-[125I]iodobenzyl)trozamicol ([125I]MIBT): potential radioligand for mapping central cholinergic innervation” (J Med Chem, 1993).

Experiments:
Rattus norvegicus [1] = species: Rattus norvegicus; test: Regional kinetics in the remainder of rat brain at 120 minutes; format: ADME, organism-based; conditions: in vivo, 2 h
In short: (§1)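 Male Wistar rats (n = 4 per time point) under ether received (+)-radiotracer iv (2 μCi in 100 μL 50% aqueous EtOH). They were killed at 30, 120 or 180 min. Brains were partially frozen and dissected into striatum, cerebellum, cortex and remainder. Regions were γ-counted against injected-dose dilutions and expressed as % injected dose/g tissue.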

Rattus norvegicus [2] = species: Rattus norvegicus; test: Effect of vesamicol on the accumulation in rat spleen [0.97 (0.89-1.04)]; format: ADME, organism-based; conditions: in vivo
In short: (§2)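 Male Wistar rats (n = 4/group) given iv vehicle (100 μL 50% aqueous EtOH) or dl-vesamicol (1.01 μmol/kg); 15 min later iv radiotracer (2.0 μCi in 100 μL 50% aqueous EtOH); killed 30 min post-tracer. Blood by cardiac puncture, organs weighed and γ-counted vs 1:100 injected-dose dilution; % dose/g tissue (range); tissue/blood ratios.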

Rattus norvegicus [3] = species: Rattus norvegicus; test: Regional kinetics in the rat brain cortex at 30 minutes; format: ADME, organism-based; conditions: in vivo, 0.5 h
In short: (§3)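 Male Wistar rats under ether anaesthesia, iv (+)-[125I]tracer (2 μCi in 100 μL 50% aqueous EtOH); killed at 30, 120 or 180 min. Brains partially frozen and dissected into striatum, cerebellum, cortex and remainder, then counted for radioactivity. Results are % injected dose/g, calculated against counted dilutions of the injected dose.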

Rattus norvegicus [4] = species: Rattus norvegicus; test: Effect of vesamicol on the accumulation in rat lung [1.56 (1.28-1.90)]; format: ADME, organism-based; conditions: in vivo; in short: as §2
Rattus norvegicus [5] = species: Rattus norvegicus; test: Effect of 4-aminobenzovesamicol on the regional distribution of compound in the rat brain caudate-putamen (n=4) [0.40 (0.35-0.47)]; format: ADME, organism-based; conditions: in vivo
Rattus norvegicus [6] = species: Rattus norvegicus; test: Tissue distribution in rat thyroid after 60 minutes (n=3); format: ADME, organism-based, Thyroid gland; conditions: in vivo, 1 h
In short: (§4)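 Male Wistar rats (200-350 g) under ether anesthesia; radiotracer (3-5 μCi in 0.1 mL 50% aqueous ethanol) given iv. At 5, 30, 60 and 180 min, blood was drawn by cardiac puncture and animals were killed by cardiectomy. Organs were weighed and γ-counted against a 1:100 dilution of the injected dose. Results are given as % injected dose/g tissue; ratios are taken between tissue levels.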

Rattus norvegicus [7] = species: Rattus norvegicus; test: Effect of haloperidol on the regional distribution of compound in the rat brain caudate-putamen (n=4) [0.75 (0.60-0.85)]; format: ADME, organism-based; conditions: in vivo
Rattus norvegicus [8] = species: Rattus norvegicus; test: Tissue distribution in rrat heart after 60 minutes (n=3); format: ADME, organism-based; conditions: in vivo, 1 h; in short: as §4
Rattus norvegicus [9] = species: Rattus norvegicus; test: Effect of vesamicol on the accumulation in rat kidney [1.76 (1.55-2.08)]; format: ADME, organism-based; conditions: in vivo; in short: as §2
Rattus norvegicus [10] = species: Rattus norvegicus; test: Ratio of effect haloperidol on regional distribution between rat brain caudate and cerebellum; format: ADME, organism-based; conditions: in vivo
Rattus norvegicus [11] = species: Rattus norvegicus; test: Effect of 4-aminobenzovesamicol on the regional distribution of compound in the rat brain cortex (n=4) [0.23 (0.19-0.25)]; format: ADME, organism-based; conditions: in vivo
Rattus norvegicus [12] = species: Rattus norvegicus; test: Effect of haloperidol on the regional distribution of compound in the rat brain cortex (n=4) [0.32 (0.29-0.38)]; format: ADME, organism-based, Cerebral cortex; conditions: in vivo
Rattus norvegicus [13] = species: Rattus norvegicus; test: Tissue distribution in rat brain after 60 minutes (n=3); format: ADME, organism-based; conditions: in vivo, 1 h; in short: as §4
Rattus norvegicus [14] = species: Rattus norvegicus; test: Tissue distribution in rat blood after 60 minutes (n=3); format: ADME, organism-based; conditions: in vivo, 1 h
In short: (§5)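 Male Wistar rats (200-350 g) under ether, iv [125I]tracer (3-5 μCi in 0.1 mL 50% aqueous EtOH). At 5, 30, 60 or 180 min, blood taken by cardiac puncture and the rat killed by cardiectomy. Organs weighed and γ-counted against 1:100 dilutions of the injected dose; results in % injected dose/g, with range.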

Rattus norvegicus [15] = species: Rattus norvegicus; test: Tissue distribution in rat blood after 5 minutes (n=3); format: ADME, organism-based; conditions: in vivo; in short: as §4
Rattus norvegicus [16] = species: Rattus norvegicus; test: Tissue distribution in rat lung after 60 minutes (n=3); format: ADME, organism-based; conditions: in vivo, 1 h; in short: as §4
Rattus norvegicus [17] = species: Rattus norvegicus; test: Tissue distribution in rat muscle after 180 minutes (n=3); format: ADME, organism-based; conditions: in vivo, 3 h; in short: as §4
Rattus norvegicus [18] = species: Rattus norvegicus; test: Ratio of regional kinetics between rat brain caudate and cerebellum at 120 minutes; format: ADME, organism-based; conditions: in vivo, 2 h
In short: (§6)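 Male Wistar rats (n = 4/group) under ether anesthesia, iv (+)-[125I]MIBT (2 μCi in 100 μL 50% aqueous EtOH); killed at 30, 120, 180 min. Brains partially frozen, dissected into striatum, cerebellum, cortex and remainder; radioactivity counted, % dose/g vs injected-dose dilutions; caudate/cortex and caudate/cerebellum ratios.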

Rattus norvegicus [19] = species: Rattus norvegicus; test: Effect of vesamicol on the accumulation in rat heart [0.25 (0.21-0.30)]; format: ADME, organism-based; conditions: in vivo
In short: (§7)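 Male Wistar rats. Pretreatment at t = 0 was iv vehicle (50% aqueous EtOH) or iv dl-vesamicol (1.01 μmol/kg). At 15 min, iv [125I]tracer (2.0 μCi in 100 μL 50% aqueous EtOH) was given; rats were killed 30 min later. Tissues were weighed and γ-counted, and values expressed as % injected dose/g; n = 4 per group.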

Rattus norvegicus [20] = species: Rattus norvegicus; test: Regional kinetics in the rat cerebellum at 180 minutes; format: ADME, organism-based; conditions: in vivo, 3 h; in short: as §1
Rattus norvegicus [21] = species: Rattus norvegicus; test: Regional kinetics in the rat brain caudate-putamen at 120 minutes; format: ADME, organism-based; conditions: in vivo, 2 h; in short: as §1
Rattus norvegicus [22] = species: Rattus norvegicus; test: Tissue distribution in rat kidney after 5 minutes (n=3); format: ADME, organism-based; conditions: in vivo; in short: as §4
Rattus norvegicus [23] = species: Rattus norvegicus; test: Ratio of tissue distribution between rat brain and blood after 60 min; format: ADME, organism-based; conditions: 1 h; in short: as §4
Rattus norvegicus [24] = species: Rattus norvegicus; test: Ratio of effect 4-aminobenzovesamicol on regional distribution between rat brain caudate and cerebellum; format: ADME, organism-based; conditions: in vivo
Rattus norvegicus [25] = species: Rattus norvegicus; test: Regional kinetics in the rat brain cortex at 180 minutes; format: ADME, organism-based; conditions: in vivo, 3 h; in short: as §3
Rattus norvegicus [26] = species: Rattus norvegicus; test: Ratio of regional kinetics between rat brain caudate and cerebellum at 180 minutes; format: ADME, organism-based; conditions: in vivo, 3 h; in short: as §6
Rattus norvegicus [27] = species: Rattus norvegicus; test: Tissue distribution in rat thyroid after 5 minutes (n=3); format: ADME, organism-based, Thyroid gland; conditions: in vivo; in short: as §5
Rattus norvegicus [28] = species: Rattus norvegicus; test: Tissue distribution in rat muscle after 60 minutes (n=3); format: ADME, organism-based; conditions: in vivo, 1 h; in short: as §5
Rattus norvegicus [29] = species: Rattus norvegicus; test: Tissue distribution in rat kidney after 30 minutes (n=3); format: ADME, organism-based; conditions: in vivo, 0.5 h; in short: as §4
Rattus norvegicus [30] = species: Rattus norvegicus; test: Tissue distribution in rat gonads after 30 minutes (n=3); format: ADME, organism-based, Gonad; conditions: in vivo, 0.5 h; in short: as §4
Rattus norvegicus [31] = species: Rattus norvegicus; test: Tissue distribution in rat liver after 60 minutes (n=3); format: ADME, organism-based; conditions: in vivo, 1 h; in short: as §4
Rattus norvegicus [32] = species: Rattus norvegicus; test: Effect of vesamicol on the accumulation in rat thyroid [1.77 (1.47-1.93)]; format: ADME, organism-based, Thyroid gland; conditions: in vivo; in short: as §7
Rattus norvegicus [33] = species: Rattus norvegicus; test: Tissue distribution in rat muscle after 5 minutes (n=3); format: ADME, organism-based; conditions: in vivo; in short: as §4
Rattus norvegicus [34] = species: Rattus norvegicus; test: Regional kinetics in the rat brain cortex at 120 minutes; format: ADME, organism-based; conditions: in vivo, 2 h; in short: as §1
Rattus norvegicus [35] = species: Rattus norvegicus; test: Ratio of tissue distribution between rat brain and blood after 180 min; format: ADME, organism-based; conditions: 3 h
In short: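 Male Wistar rats (200-350 g) under ether anesthesia, iv radiotracer (3-5 μCi in 0.1 mL 50% aqueous ethanol). At 5, 30, 60, 180 min blood taken by cardiac puncture, animal killed by cardiectomy; organs weighed, γ-counted against 1:100 injected-dose dilution; % injected dose/g tissue; brain/blood ratio.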

Rattus norvegicus [36] = species: Rattus norvegicus; test: Tissue distribution in rat gonads after 180 minutes (n=3); format: ADME, organism-based, Gonad; conditions: in vivo, 3 h; in short: as §4
Rattus norvegicus [37] = species: Rattus norvegicus; test: Regional kinetics in the rat cerebellum at 30 minutes; format: ADME, organism-based; conditions: in vivo, 0.5 h; in short: as §1
Rattus norvegicus [38] = species: Rattus norvegicus; test: Tissue distribution in rat thyroid after 30 minutes (n=3); format: ADME, organism-based, Thyroid gland; conditions: in vivo, 0.5 h; in short: as §4
Rattus norvegicus [39] = species: Rattus norvegicus; test: Regional kinetics in the remainder of rat brain at 180 minutes; format: ADME, organism-based; conditions: in vivo, 3 h; in short: as §1
Rattus norvegicus [40] = species: Rattus norvegicus; test: Effect of haloperidol on the regional distribution of compound in the rat cerebellum (n=4) [0.22 (0.18-0.24)]; format: ADME, organism-based; conditions: in vivo
Rattus norvegicus [41] = species: Rattus norvegicus; test: Ratio of regional kinetics between rat brain caudate and cortex at 30 minutes; format: ADME, organism-based; conditions: in vivo, 0.5 h; in short: as §6
Rattus norvegicus [42] = species: Rattus norvegicus; test: Tissue distribution in rat lung after 30 minutes (n=3); format: ADME, organism-based; conditions: in vivo, 0.5 h; in short: as §4
Rattus norvegicus [43] = species: Rattus norvegicus; test: Tissue distribution in rat spleen after 30 minutes (n=3); format: ADME, organism-based; conditions: in vivo, 0.5 h; in short: as §4

Work on `O[C@@H]1CCN(Cc2cccc([125I])c2)C[C@H]1N1CCC(c2ccccc2)CC1` (stereo in doubt; (+)) yielded a Dose/g (Rattus norvegicus [1]) of 0.4%, a Dose/g (Rattus norvegicus [2]) of 0.97% and a Dose/g (Rattus norvegicus [3]) of 0.65%. It also gave a Dose/g (Rattus norvegicus [4]) of 1.59%, a Dose/g (Rattus norvegicus [5]) of 0.23% and a Dose/g (Rattus norvegicus [6]) of 4.59%. It also gave a Dose/g (Rattus norvegicus [7]) of 0.99%, a Dose/g (Rattus norvegicus [8]) of 0.15% and a Dose/g (Rattus norvegicus [9]) of 0.91%. The Ratio (Rattus norvegicus [10]) was 10.97, the Dose/g (Rattus norvegicus [11]) was 0.15% and the Dose/g (Rattus norvegicus [12]) was 0.21%. For the same molecule, the Dose/g (Rattus norvegicus [13]) was 0.27%, the Dose/g (Rattus norvegicus [14]) was 0.09% and the Dose/g (Rattus norvegicus [15]) was 0.24%. It also gave a Dose/g (Rattus norvegicus [16]) of 0.82%, a Dose/g (Rattus norvegicus [17]) of 0.08% and a Ratio (Rattus norvegicus [18]) of 2.43. For the same molecule, the Dose/g (Rattus norvegicus [19]) was 0.24%, the Dose/g (Rattus norvegicus [20]) was 0.17% and the Dose/g (Rattus norvegicus [21]) was 0.67%. The Dose/g (Rattus norvegicus [22]) was 2.25%, the Ratio (Rattus norvegicus [23]) was 3.08 and the Ratio (Rattus norvegicus [24]) was 2.07. It also gave a Dose/g (Rattus norvegicus [25]) of 0.25%, a Ratio (Rattus norvegicus [26]) of 2.95 and a Dose/g (Rattus norvegicus [27]) of 1.6%. It also gave a Dose/g (Rattus norvegicus [28]) of 0.11%, a Dose/g (Rattus norvegicus [29]) of 1.32% and a Dose/g (Rattus norvegicus [30]) of 0.15%. For the same molecule, the Dose/g (Rattus norvegicus [31]) was 1.91%, the Dose/g (Rattus norvegicus [32]) was 2.02% and the Dose/g (Rattus norvegicus [33]) was 0.34%. For the same molecule, the Dose/g (Rattus norvegicus [34]) was 0.4%, the Ratio (Rattus norvegicus [35]) was 2.35 and the Dose/g (Rattus norvegicus [36]) was 0.16%. It also gave a Dose/g (Rattus norvegicus [37]) of 0.53%, a Dose/g (Rattus norvegicus [38]) of 2.33% and a Dose/g (Rattus norvegicus [39]) of 0.25%. The Dose/g (Rattus norvegicus [40]) was 0.09%, the Ratio (Rattus norvegicus [41]) was 0.98 and the Dose/g (Rattus norvegicus [42]) was 1.21%. The Dose/g (Rattus norvegicus [43]) was 1.07%.
